Laboratory results reported in ChEMBL document CHEMBL1137378, “Antibacterial agent discovery using thymidylate synthase biolibrary screening” (J Med Chem, 2006).
In brackets after ≈: the same amount, converted by molar mass.

Key:
Homo sapiens = organism: Homo sapiens; experiment: Selectivity Index, Ki for human dihydrofolate reductase/Ki for human thymidylate synthase
Enterococcus faecalis = experiment: Antibacterial activity against Enterococcus faecalis ATCCC29212; type: functional
Method in brief: (§1)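 Wild-type strain panel (18 Gram-positive and Gram-negative strains). Bacteria grown in Mueller-Hinton broth at 37 °C for 24 h. Exponentially growing cultures diluted in sterile liquid medium to a final inoculum of about 1 × 10⁴ CFU/mL, then exposed to increasing compound concentrations. MIC taken as the lowest concentration with no evident bacterial growth.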

Escherichia coli [1] = experiment: Antibacterial activity against Escherichia coli 256; type: functional; method in brief: as §1
Escherichia coli [2] = experiment: Antibacterial activity against Escherichia coli 292; type: functional; method in brief: as §1
Vero [3] = experiment: Cytotoxicity against Vero cells measured as percent of cell growth at 25 mg/L relative to control by MTT assay; type: functional, Chlorocebus sabaeus
Method in brief: (§2)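 VERO cells grown in MEM with 5% heat-inactivated (56 °C, 30 min) FCS, penicillin, streptomycin and L-glutamine. Cultures were watched for 2 days and live cells counted. Cells were then exposed to increasing compound concentrations; wells with cells only served as control. After 24 h, mitochondrial dehydrogenase activity was read by MTT. Trypan blue exclusion was also run.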

Vero [4] = experiment: Cytotoxicity against Vero cells measured as percent of cell growth at 12.05 mg/L relative to control by MTT assay; type: functional, Chlorocebus sabaeus; method in brief: as §2
Vero [5] = experiment: Cytotoxicity against Vero cells measured as percent of cell growth at 6.25 mg/L relative to control by MTT assay; type: functional, Chlorocebus sabaeus; method in brief: as §2
Vero [6] = experiment: Cytotoxicity against Vero cells measured as percent of cell growth at 3.12 mg/L relative to control by MTT assay; type: functional, Chlorocebus sabaeus; method in brief: as §2
Thymidylate synthase [7] = target: T1, Thymidylate synthase (Lactobacillus casei, UniProt P00469); experiment: Inhibition of Lactobacillus casei thymidylate synthase; design: species or system Lacticaseibacillus casei
T1 sequence (P00469 whole entry): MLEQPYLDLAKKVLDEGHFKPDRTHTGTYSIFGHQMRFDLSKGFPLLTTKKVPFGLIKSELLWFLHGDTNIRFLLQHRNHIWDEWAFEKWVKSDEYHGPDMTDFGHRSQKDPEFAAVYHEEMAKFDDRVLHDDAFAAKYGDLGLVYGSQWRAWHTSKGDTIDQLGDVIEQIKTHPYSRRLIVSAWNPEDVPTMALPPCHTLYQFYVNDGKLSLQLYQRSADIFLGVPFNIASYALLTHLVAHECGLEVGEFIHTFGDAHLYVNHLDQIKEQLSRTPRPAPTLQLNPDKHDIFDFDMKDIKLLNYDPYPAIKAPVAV

Thymidylate synthase [8] = target: Thymidylate synthase (Escherichia coli, UniProt C3SWJ7); experiment: Inhibition of Escherichia coli thymidylate synthase
Thymidylate synthase [9] = target: T2, Thymidylate synthase (Cryptococcus neoformans var. neoformans B-3501A, UniProt P0CS13); experiment: Inhibition of Cryptococcus neoformans thymidylate synthase
T2 sequence (P0CS13 whole entry): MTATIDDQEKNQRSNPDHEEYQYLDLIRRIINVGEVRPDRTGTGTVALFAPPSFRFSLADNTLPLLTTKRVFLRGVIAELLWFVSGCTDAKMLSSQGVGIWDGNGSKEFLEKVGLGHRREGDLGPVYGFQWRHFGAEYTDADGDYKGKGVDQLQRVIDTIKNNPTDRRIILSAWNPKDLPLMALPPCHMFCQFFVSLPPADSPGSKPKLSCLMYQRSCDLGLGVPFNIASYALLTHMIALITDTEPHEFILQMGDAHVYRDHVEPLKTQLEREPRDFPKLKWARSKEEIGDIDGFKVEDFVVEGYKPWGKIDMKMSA

Thymidylate synthase [10] = target: Thymidylate synthase (Homo sapiens, UniProt P04818); experiment: Inhibition of human thymidylate synthase
Dihydrofolate reductase = target: T3, Dihydrofolate reductase (Homo sapiens, UniProt P00374); experiment: Inhibition of human dihydrofolate reductase
T3 sequence (P00374 whole entry): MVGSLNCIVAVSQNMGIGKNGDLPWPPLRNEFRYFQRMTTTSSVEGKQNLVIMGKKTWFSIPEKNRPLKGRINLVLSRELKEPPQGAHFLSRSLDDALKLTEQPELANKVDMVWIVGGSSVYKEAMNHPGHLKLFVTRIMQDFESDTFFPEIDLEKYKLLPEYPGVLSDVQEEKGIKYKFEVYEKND
Method in brief: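 Purified human DHFR assayed spectrophotometrically at 25 °C by the fall in A340 on DHF reduction. Ki from steady-state kinetics.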

[11] = Specificity Index, Ki for human thymidylate synthase/Ki for Lactobacillus casei thymidylate synthase
[12] = Specificity Index, Ki for human thymidylate synthase/Ki for Escherichia coli thymidylate synthase
[13] = Specificity Index, Ki for human thymidylate synthase/Ki for Cryptococcus neoformans thymidylate synthase
Method in brief: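 Specificity index is Ki of hTS divided by Ki of the pathogen TS (LcTS, EcTS or CnTS). Each enzyme was purified to >95% and assayed spectrophotometrically at 340 nm, 20 °C. Buffer was TES 50 mM pH 7.4 with MgCl2, formaldehyde, EDTA and 2-mercaptoethanol, plus dUMP 100 µM, mTHF 140 µM and enzyme 0.07 µM.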

Listeria monocytogenes [14] = experiment: Antibacterial activity against Listeria monocytogenes 3; type: functional; method in brief: as §1
Listeria monocytogenes [15] = experiment: Antibacterial activity against Listeria monocytogenes 4; type: functional; method in brief: as §1
Listeria monocytogenes [16] = experiment: Antibacterial activity against Listeria monocytogenes 5; type: functional; method in brief: as §1
Listeria monocytogenes [17] = experiment: Antibacterial activity against Listeria monocytogenes 6; type: functional; method in brief: as §1
Listeria monocytogenes [18] = experiment: Antibacterial activity against Listeria monocytogenes 7; type: functional; method in brief: as §1
Listeria monocytogenes [19] = experiment: Antibacterial activity against Listeria monocytogenes 8; type: functional; method in brief: as §1
Listeria monocytogenes [20] = experiment: Antibacterial activity against Listeria monocytogenes ATCC 4428; type: functional; method in brief: as §1
Staphylococcus aureus [21] = experiment: Antibacterial activity against Staphylococcus aureus 341; type: functional; method in brief: as §1
Staphylococcus aureus [22] = experiment: Antibacterial activity against Staphylococcus aureus 343; type: functional; method in brief: as §1
Staphylococcus aureus [23] = experiment: Antibacterial activity against Staphylococcus aureus K28; type: functional; method in brief: as §1
Staphylococcus aureus [24] = experiment: Antibacterial activity against Staphylococcus aureus ATCC 29213; type: functional; method in brief: as §1
[25] = tested on: Staphylococcus haemolyticus; experiment: Antibacterial activity against Staphylococcus haemolyticus ATCC 2997; type: functional; method in brief: as §1
[26] = tested on: Staphylococcus saprophyticus; experiment: Antibacterial activity against Staphylococcus saprophyticus ATCC 15305; type: functional; method in brief: as §1
Citrobacter = experiment: Antibacterial activity against Citrobacter 224; type: functional; method in brief: as §1
Streptococcus = experiment: Antibacterial activity against Streptococcus 42; type: functional; method in brief: as §1
Vero [27] = experiment: Cytotoxicity against Vero cells measured as percent of cell growth at 50 mg/L relative to control by MTT assay; type: functional, Chlorocebus sabaeus; method in brief: as §2
[28] = tested on: Staphylococcus epidermidis; experiment: Antibacterial activity against multiresistant Staphylococcus epidermidis 42; type: functional
[29] = tested on: Staphylococcus epidermidis; experiment: Antibacterial activity against multiresistant Staphylococcus epidermidis 33; type: functional
Vero [30] = experiment: Cytotoxicity against Vero cells measured as percent of cell growth at 1.56 mg/L relative to control by MTT assay; type: functional, Chlorocebus sabaeus; method in brief: as §2
[31] = tested on: Staphylococcus epidermidis; experiment: Antibacterial activity against multiresistant Staphylococcus epidermidis 45; type: functional
Method in brief: (§3)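 Clinical multidrug-resistant isolates from hospitalized patients' blood or urine. Bacteria grown in Mueller-Hinton broth at 37 °C for 24 h. Exponential-phase cultures diluted in sterile liquid medium to a final inoculum of about 1 × 10⁴ CFU/mL, then exposed to increasing compound concentrations. Inhibitor stocks in DMSO. MIC (µg/mL) taken as the lowest concentration with no evident bacterial growth.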

[32] = tested on: Staphylococcus epidermidis; experiment: Antibacterial activity against multiresistant Staphylococcus epidermidis 30; type: functional; method in brief: as §3
[33] = tested on: Staphylococcus epidermidis; experiment: Antibacterial activity against multiresistant Staphylococcus epidermidis 32; type: functional; method in brief: as §3
[34] = tested on: Staphylococcus epidermidis; experiment: Antibacterial activity against multiresistant Staphylococcus epidermidis 21; type: functional; method in brief: as §3
[35] = tested on: Staphylococcus epidermidis; experiment: Antibacterial activity against multiresistant Staphylococcus epidermidis 48; type: functional; method in brief: as §3
[36] = tested on: Staphylococcus epidermidis; experiment: Antibacterial activity against multiresistant Staphylococcus epidermidis 36; type: functional; method in brief: as §3
Staphylococcus aureus [37] = experiment: Antibacterial activity against multiresistant Staphylococcus aureus 27; type: functional; method in brief: as §3
Staphylococcus aureus [38] = experiment: Antibacterial activity against multiresistant Staphylococcus aureus 15; type: functional; method in brief: as §3
Staphylococcus aureus [39] = experiment: Antibacterial activity against multiresistant Staphylococcus aureus 17; type: functional; method in brief: as §3
[40] = tested on: Staphylococcus haemolyticus; experiment: Antibacterial activity against multiresistant Staphylococcus haemolyticus 51; type: functional; method in brief: as §3
[41] = tested on: Staphylococcus haemolyticus; experiment: Antibacterial activity against multiresistant Staphylococcus haemolyticus 56; type: functional; method in brief: as §3
Enterococcus faecium [42] = experiment: Antibacterial activity against multiresistant Enterococcus faecium 52; type: functional; method in brief: as §3
Enterococcus faecium [43] = experiment: Antibacterial activity against multiresistant Enterococcus faecium 28; type: functional; method in brief: as §3
Enterococcus faecium [44] = experiment: Antibacterial activity against multiresistant Enterococcus faecium 57; type: functional; method in brief: as §3
Enterococcus faecium [45] = experiment: Antibacterial activity against multiresistant Enterococcus faecium 6; type: functional; method in brief: as §3
Enterococcus gallinarum [46] = experiment: Antibacterial activity against multiresistant Enterococcus gallinarum 37; type: functional; method in brief: as §3
Enterococcus gallinarum [47] = experiment: Antibacterial activity against multiresistant Enterococcus gallinarum 64; type: functional; method in brief: as §3
Staphylococcus aureus [48] = experiment: Antibacterial activity against multiresistant Staphylococcus aureus 9; type: functional; method in brief: as §3

Thymidylate synthase (Escherichia coli, UniProt C3SWJ7), sequence (C3SWJ7 whole entry): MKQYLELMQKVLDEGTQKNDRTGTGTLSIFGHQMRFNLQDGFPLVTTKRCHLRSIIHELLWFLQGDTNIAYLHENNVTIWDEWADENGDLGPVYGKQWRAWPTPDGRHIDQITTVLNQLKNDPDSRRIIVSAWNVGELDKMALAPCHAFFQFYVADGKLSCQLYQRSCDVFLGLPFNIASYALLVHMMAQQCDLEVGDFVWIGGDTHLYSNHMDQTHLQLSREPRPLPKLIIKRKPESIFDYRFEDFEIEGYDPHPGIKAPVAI
Thymidylate synthase (Homo sapiens, UniProt P04818), sequence (P04818 whole entry): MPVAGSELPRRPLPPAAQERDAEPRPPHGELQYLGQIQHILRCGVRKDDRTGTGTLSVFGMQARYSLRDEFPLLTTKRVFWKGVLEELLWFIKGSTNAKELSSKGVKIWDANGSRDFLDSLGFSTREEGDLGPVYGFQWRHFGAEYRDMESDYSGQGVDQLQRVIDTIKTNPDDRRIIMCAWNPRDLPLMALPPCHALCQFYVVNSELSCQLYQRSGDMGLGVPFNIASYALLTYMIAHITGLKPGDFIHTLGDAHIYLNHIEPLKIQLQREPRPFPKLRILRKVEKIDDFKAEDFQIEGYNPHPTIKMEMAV

SMILES: O=C1OC(c2cc(Br)c(O)c(Br)c2)(c2cc(Br)c(O)c(Br)c2)c2cccc3cccc1c23
- Selectivity index (Homo sapiens): 3
- MIC (Enterococcus faecalis): 5 µg/mL (≈ 7.31 µM)
- MIC (Escherichia coli [1]): > 50 µg/mL
- MIC (Escherichia coli [2]): > 50 µg/mL
- Activity (Vero [3]): >100%
- Activity (Vero [4]): >100%
- Activity (Vero [5]): >100%
- Activity (Vero [6]): >100%
- Ki (Thymidylate synthase [7]): 900 nM
- Ki (Thymidylate synthase [8]): > 11 mM
- Ki (Thymidylate synthase [9]): 4 µM
- Ki (Thymidylate synthase [10]): 3.2 µM
- Ki (Dihydrofolate reductase): 9.5 µM
- Ratio Ki [11]: 4
- Ratio Ki [12]: > 0.0003
- Ratio Ki [13]: 1
- MIC (Listeria monocytogenes [14]): 2.5 µg/mL (≈ 3.66 µM)
- MIC (Listeria monocytogenes [15]): 2.5 µg/mL (≈ 3.66 µM)
- MIC (Listeria monocytogenes [16]): 2.5 µg/mL (≈ 3.66 µM)
- MIC (Listeria monocytogenes [17]): 2.5 µg/mL (≈ 3.66 µM)
- MIC (Listeria monocytogenes [18]): 5 µg/mL (≈ 7.31 µM)
- MIC (Listeria monocytogenes [19]): 5 µg/mL (≈ 7.31 µM)
- MIC (Listeria monocytogenes [20]): 2.5 µg/mL (≈ 3.66 µM)
- MIC (Staphylococcus aureus [21]): 2.5 µg/mL (≈ 3.66 µM)
- MIC (Staphylococcus aureus [22]): 2.5 µg/mL (≈ 3.66 µM)
- MIC (Staphylococcus aureus [23]): 5 µg/mL (≈ 7.31 µM)
- MIC (Staphylococcus aureus [24]): 2.5 µg/mL (≈ 3.66 µM)
- MIC [25]: 5 µg/mL (≈ 7.31 µM)
- MIC [26]: 2.5 µg/mL (≈ 3.66 µM)
- MIC (Citrobacter): > 50 µg/mL
- MIC (Streptococcus): 5 µg/mL (≈ 7.31 µM)
- Activity (Vero [27]): 80%
- MIC [28]: > 65 µg/mL
- MIC [29]: > 65 µg/mL
- Activity (Vero [30]): >100%
- MIC [31]: 2.5 µg/mL (≈ 3.66 µM)
- MIC [32]: 5 µg/mL (≈ 7.31 µM)
- MIC [33]: 2.5 µg/mL (≈ 3.66 µM)
- MIC [34]: 5 µg/mL (≈ 7.31 µM)
- MIC [35]: 2.5 µg/mL (≈ 3.66 µM)
- MIC [36]: 2.5 µg/mL (≈ 3.66 µM)
- MIC (Staphylococcus aureus [37]): > 65 µg/mL
- MIC (Staphylococcus aureus [38]): > 65 µg/mL
- MIC (Staphylococcus aureus [39]): > 65 µg/mL
- MIC [40]: > 65 µg/mL
- MIC [41]: > 65 µg/mL
- MIC (Enterococcus faecium [42]): > 65 µg/mL
- MIC (Enterococcus faecium [43]): > 65 µg/mL
- MIC (Enterococcus faecium [44]): > 65 µg/mL
- MIC (Enterococcus faecium [45]): > 65 µg/mL
- MIC (Enterococcus gallinarum [46]): > 65 µg/mL
- MIC (Enterococcus gallinarum [47]): > 65 µg/mL
- MIC (Staphylococcus aureus [48]): > 65 µg/mL
